Values after ≈ are worked out from the molar mass of the structure shown.
Tests used:
Type in all cases: functional
[1] = tested on: Mycobacterium avium; test: Inhibition of growth of Mycobacterium avium (ATCC 25291) was determined using microplate alamar blue assay at 10 ug/mL concentration with compound dissolved in DMSO
Procedure, shortened: (§1)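 MABA in 7H9GC medium; M. bovis BCG or M. avium ATCC 25291 frozen inocula at 2.5 × 10⁵ CFU/mL final, 100× DMSO stocks diluted into medium. Incubated 6 days, then alamar blue plus 20% Tween-80 added once bacteria-only wells turned pink, read 24 h later by fluorescence. % inhibition = […]. Triplicate wells, three experiments, mean reported.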

[2] = tested on: Mycobacterium avium; test: Inhibition of growth of Mycobacterium avium (ATCC 25291) was determined using microplate alamar blue assay at 50 ug/mL concentration with compound dissolved in DMSO; procedure, shortened: as §1
[3] = tested on: Mycobacterium avium; test: Inhibition of growth of Mycobacterium avium (ATCC 25291) was determined using microplate alamar blue assay at 100 ug/mL concentration with compound dissolved in DMSO; procedure, shortened: as §1
[4] = tested on: Mycobacterium avium; test: Minimum inhibitory concentration against Mycobacterium avium (ATCC 25291)
Procedure, shortened: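 Alamar blue microplate assay in 7H9GC. BCG or M. avium ATCC 25291 at 2.5 × 10⁵ CFU/mL final, exposed to compound at 100, 50, 10 and 1 µg/mL in triplicate. Reagent added after 6+ days once growth controls turned pink, read after 24 h visually and by fluorescence. MIC₉₀ taken as the lowest concentration giving ~90% growth inhibition.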

[5] = tested on: Mycobacterium avium; test: Inhibition of growth of Mycobacterium avium (ATCC 25291) was determined using microplate alamar blue assay at 2 ug/mL concentration with compound dissolved in DMSO

| SMILES | inhibition at 10 µg/mL [1] [%] | inhibition at 50 µg/mL [2] [%] | inhibition at 100 µg/mL [3] [%] | MIC90 [4] [µg/mL] | inhibition at 2 µg/mL [5] [%] |
| --- | --- | --- | --- | --- | --- |
| CCCCCCCCC#Cc1cn([C@H]2C[C@H](O)[C@@H](CO)O2)c(=O)nc1N | 20 | 50 | 75 |  |  |
| CC[C@H]1OC(=O)[C@H](C)[C@@H](O[C@H]2C[C@@](C)(OC)[C@@H](O)[C@H](C)O2)[C@H](C)[C@@H](O[C@@H]2O[C@H](C)C[C@H](N(C)C)[C@H]2O)[C@](C)(OC)C[C@@H](C)C(=O)[C@H](C)[C@@H](O)[C@]1(C)O [CLARITHROMYCIN] |  |  |  | 2 (≈ 2.67 µM) | 95 |
| CCCCCCCCCCCCC#Cc1cn([C@H]2C[C@H](O)[C@@H](CO)O2)c(=O)[nH]c1=O |  | 30 | 75 |  |  |
| CO[C@H]1/C=C/O[C@@]2(C)Oc3c(C)c(O)c4c(O)c(c(/C=N/N5CCN(C)CC5)c(O)c4c3C2=O)NC(=O)/C(C)=C\C=C\[C@H](C)[C@H](O)[C@@H](C)[C@@H](O)[C@@H](C)[C@H](OC(C)=O)[C@@H]1C [RIFAMPIN] |  |  |  | 2 (≈ 2.43 µM) | 90 |
| CCCCCC#Cc1cn([C@H]2C[C@H](O)[C@@H](CO)O2)c(=O)[nH]c1=O |  |  | 25 |  |  |
| CCCCCCCCC#Cc1cn([C@H]2C[C@H](O)[C@@H](CO)O2)c(=O)[nH]c1=O |  |  | 30 |  |  |
| CCCCCCCCCCC#Cc1cn([C@H]2C[C@H](O)[C@@H](CO)O2)c(=O)[nH]c1=O |  | 0 | 75 |  |  |
| CCCCCCCCCCC#Cc1cn([C@H]2C[C@H](O)[C@@H](CO)O2)c(=O)nc1N | 10 | 60 | 100 | 100 (≈ 255 µM) |  |
